Compound activity as filed in PubChem.
LMPTP inh = blocks human LMPTP phosphatase. P24666. recombinant LMPTP-A, OMFP fluorogenic substrate, fluorescence intensity. inhibition, % at 20 µM. 360,000 compounds, 0.22% hits. AID 651560;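 active means compounds that cut the enzyme signal by at least half of the control window in the single-dose screen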;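 further: plate controls were DMSO wells with enzyme plus substrate for no effect and substrate without enzyme for full effect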
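Test system: LMPTP-A phosphatase enzyme. Amount: LMPTP-A at 0.625 nM final in the reaction. Reagent: OMFP substrate, 400 µM final. Times: 50 min at room temperature. Signal: endpoint fluorescence intensity from OMFP dephosphorylation. Read-out basis: % inhibition. Benchmarks: no-enzyme and uninhibited controls.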
DNMT1 inh = inhibitors of human DNMT1 | 360,000 compounds, 0.83% hits | AID 588458 | P26358 | DNMT1 molecular beacon, Hinp1I cleavage, fluorescence | inhibition (reported as % activation of signal), % at 10 µM; in the data active means inhibition above about 50%
Target sequence (P26358 504-1616 limits assumed): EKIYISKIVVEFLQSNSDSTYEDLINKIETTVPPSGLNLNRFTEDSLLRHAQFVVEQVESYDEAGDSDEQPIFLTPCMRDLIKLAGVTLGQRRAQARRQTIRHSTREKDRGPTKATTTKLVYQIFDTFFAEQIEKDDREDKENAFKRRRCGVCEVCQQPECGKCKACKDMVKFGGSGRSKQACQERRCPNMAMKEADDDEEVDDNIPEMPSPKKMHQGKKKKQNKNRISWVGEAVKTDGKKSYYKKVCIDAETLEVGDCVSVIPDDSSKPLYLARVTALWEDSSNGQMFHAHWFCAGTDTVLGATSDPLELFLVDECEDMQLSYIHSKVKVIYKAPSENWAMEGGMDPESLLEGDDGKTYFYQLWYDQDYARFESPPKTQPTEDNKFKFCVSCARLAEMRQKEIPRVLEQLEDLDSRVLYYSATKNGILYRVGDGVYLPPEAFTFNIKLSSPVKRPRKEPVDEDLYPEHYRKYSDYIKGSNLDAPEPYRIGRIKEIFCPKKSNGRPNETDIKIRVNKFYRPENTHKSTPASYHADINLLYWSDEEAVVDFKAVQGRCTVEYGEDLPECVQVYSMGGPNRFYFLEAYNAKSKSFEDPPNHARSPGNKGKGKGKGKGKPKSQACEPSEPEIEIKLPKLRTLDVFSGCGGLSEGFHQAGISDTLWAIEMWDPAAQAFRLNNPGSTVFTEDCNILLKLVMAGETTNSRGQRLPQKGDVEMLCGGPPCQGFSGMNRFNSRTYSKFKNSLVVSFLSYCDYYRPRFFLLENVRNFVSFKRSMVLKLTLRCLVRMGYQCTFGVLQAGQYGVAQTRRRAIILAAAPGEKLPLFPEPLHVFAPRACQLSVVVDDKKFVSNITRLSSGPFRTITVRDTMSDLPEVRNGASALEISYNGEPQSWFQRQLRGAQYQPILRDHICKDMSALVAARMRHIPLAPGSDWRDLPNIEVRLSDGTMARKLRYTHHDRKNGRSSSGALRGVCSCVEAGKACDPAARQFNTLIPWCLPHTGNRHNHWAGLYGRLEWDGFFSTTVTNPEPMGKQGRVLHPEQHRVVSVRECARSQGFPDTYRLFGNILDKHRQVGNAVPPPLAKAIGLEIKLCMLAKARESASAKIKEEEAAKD
NadD block = blocks S. aureus nicotinate mononucleotide adenylyltransferase | purified NadD enzyme, colorimetric absorbance read-out | inhibition, % at 20 µM | 360,000 compounds, 0.78% hits | AID 602399; in the data active means inhibition above about 26%
STEP inh = blocks human striatal-enriched tyrosine phosphatase | P54829 | recombinant STEP, OMFP fluorogenic substrate, fluorescence | inhibition, % at 20 µM | 360,000 compounds, 0.25% hits | AID 588621;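 active means inhibition at 20 µM, scaled per plate between control wells, above about 37%, limit read from the data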;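 further: 0% = DMSO with enzyme and substrate and 100% = substrate only without enzyme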
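Also added – OMFP at 25 µM · Test system – STEP tyrosine phosphatase · Technique – FITC-channel fluorescence of OMFP product · Schedule – 20 min at room temperature, dark · Evaluation – control-normalized % inhibition with plate pattern correction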
SUMO1-SIM PPI = alters human SUMO1 binding to SIM partners | SUMO1 binding to a labelled peptide, TR-FRET, 1 h | inhibition, % at 20 µM | 360,000 compounds, 0.33% hits | AID 602429; in the data active means inhibition above about 37%
Scp-1 inhibitor = Scp-1 (human) phosphatase inhibition; Q9GZU7; Recombinant Scp1, phosphopeptide, malachite green phosphate absorbance; inhibition, % at 20 µM; 340,000 compounds, 0.88% hits;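 active means inhibition above about 50% at 20 µM, limit read from the data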;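 further: plate controls were DMSO wells with enzyme for no effect and wells lacking enzyme for full effect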
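Assay system: SCP-1 catalytic fragment, aa 76-261 | Buffer or medium: Tris acetate buffer pH 5.5 with MgCl2 and Tween-20 | Compound: One concentration, 20 µM, with 1.0% DMSO | Also added: Phospho 17-mer peptide substrate | Signal: Absorbance at 630 nm | Incubation: 45 min enzyme reaction at room temperature | Measure: % inhibition of SCP-1 phosphate liberation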
Scp1 confirm = Scp-1 (human) inhibition, single-dose confirmed; shares compounds with Scp-1 inhibitor; recombinant SCP-1 catalytic domain, phosphate release, malachite green absorbance; inhibition, % at 20 µM; 2,500 compounds, 61% hits; AID 540281;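 further: plate controls were DMSO with enzyme for no effect and buffer wells lacking enzyme for full effect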
MG interference = counter-screen for Scp-1 inhibitors: colorimetric interference; Colorimetric interference counterscreen, malachite green absorbance 630 nm; shares compounds with Scp-1 inhibitor; apparent inhibition (interference), % at 20 µM; AID 540313; 2,500 tested, under 10 active;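 further: compounds added after enzyme reaction finished so only phosphate colour detection is probed; plate controls were DMSO wells with completed Scp-1 reaction for no effect and substrate wells lacking enzyme for full effect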
Scp-1 Tm shift = validation of human Scp-1 inhibitors by thermal shift binding; Recombinant SCP1, Sypro Orange thermal shift Tm; AID 540329; thermal shift relative to vanadate control, % at 40 µM; 1,500 compounds, 25% hits; shares compounds with Scp-1 inhibitor;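 active means substances whose mean melting-temperature shift, as a percentage of the reference inhibitor's shift, reaches about 5.3%, limit read from the data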;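 further: 0% = Tm of DMSO wells and 100% = Tm with sodium orthovanadate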
Numbers without * were called inactive; · = not tested or not shown. A selection: hits, their analogues and other compounds. The true share with any hit is near 2.4%.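 How the source made its calls, unless noted: active means inhibition of at least 30% at 20 µM; inactive means the rest.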

SMILES | LMPTP inh | DNMT1 inh | NadD block | STEP inh | SUMO1-SIM PPI | Scp-1 inhibitor | Scp1 confirm | MG interference | Scp-1 Tm shift
C[n+]1ccc(C(=O)N/N=C/c2ccco2)cc1 | -3 | 6 | 7 | 1 | -10 | 60* | -21 | -15 | ·
CC(=O)c1ccc2c(c1)C1C=CCC1C(C(=O)O)N2 (stereo not given) | 12 | 91* | 19 | 70* | 60* | 75* | · | · | ·
CC(/C=C1\SC(=S)N(CCC(=O)Nc2ccc(O)cc2)C1=O)=C\c1ccccc1 | 3 | -19 | 21 | 2 | -5 | -7 | · | · | ·
O=C(CCc1nc2ccccc2c(=O)[nH]1)NNC(=O)c1ccc(Cl)cc1 | -1 | 2 | -4 | -2 | 1 | -4 | · | · | ·
COc1ccc(-c2cc(C(=O)NN)n(-c3ccccc3)n2)cc1 | -1 | -8 | 4 | -1 | 4 | 3 | · | · | ·
Oc1ccc(C=Nc2ccc(N3CCOCC3)cc2)c(O)c1 | 6 | 30 | 12 | 11 | -10 | 52* | 45* | -11 | 2
O=C(O)c1ccc(N2C(=O)c3cccnc3C2=O)cc1 | 0 | 3 | -4 | 0 | -4 | -3 | · | · | ·
Cc1occc1C(=O)/C(C#N)=C/c1ccc(O)c(Br)c1 | -2 | 5 | 0 | 1 | -17 | -8 | · | · | ·
CC1=CC(C)(C)[N+](C)(C)c2ccccc21 | -1 | -2 | 14 | -2 | 4 | 72* | 2 | -9 | ·
COc1ccc(Cl)c2sc(N(CCN(C)C)C(=O)C3=COCCO3)nc12 | 0 | 0 | -9 | 0 | -1 | 91* | -13 | -12 | ·
COc1ccc(-c2csc(NC(=S)NC(=O)c3ccccc3)n2)cc1Br | 0 | 27 | 11 | 1 | 6 | -13 | · | · | ·
COc1ccccc1Oc1nc2c(c(=O)n(Cc3ccccc3F)c(=O)n2C)n1C | 0 | -3 | 2 | -2 | 3 | 68* | 1 | 0 | ·
Cc1ccc(N2C(=O)/C(=C/c3cccnc3)SC2=S)cc1 | -2 | -3 | -4 | 0 | -10 | 3 | · | · | ·
Cc1ccc(CN2CC(C(=O)Nc3nc(C)cs3)CC2=O)cc1 (stereo not given) | 0 | 1 | 1 | 0 | -2 | · | · | · | ·
COc1ccc(CNC(=O)CSc2nnc3c(n2)[nH]c2ccc(F)cc23)cc1 | 12 | 23 | 0 | 17 | 4 | 62* | 31* | -12 | -2
CN1C(=O)Cc2cc(S(=O)(=O)N3CCN(c4ccccc4F)CC3)ccc21 | -1 | -3 | 12 | 1 | 1 | -8 | · | · | ·
O=C(NCCCn1ccnc1)c1ccc(COc2ccccc2)o1 | 0 | 1 | 1 | 1 | 4 | -6 | · | · | ·
O=C(Nc1ccccc1)c1nc[nH]c1C(=O)NCCCCNC(=O)c1[nH]cnc1C(=O)Nc1ccccc1 | 0 | -15 | 24 | -5 | -4 | 0 | · | · | ·
CCN(CC)C(=O)CSc1ncnc2sccc12 | -1 | 2 | 2 | -1 | 4 | -10 | · | · | ·
Cc1ccc(NC(=O)N2CCC(NC(=O)c3cccc(C)c3)CC2)cc1 | 1 | 7 | 7 | 0 | -3 | 103* | 55* | -9 | -7
Cc1noc(C)c1COc1ccc(C(=O)OCC(=O)N2CC(=O)Nc3ccccc32)cc1 | 0 | 3 | 0 | -5 | 1 | 0 | · | · | ·
c1cncc(CNc2ncnc3sc4c(c23)CCCC4)c1 | 1 | -1 | -6 | 5 | 3 | -6 | · | · | ·
COc1ccc2c(c1)C(=NNc1ccc(C(=O)O)cc1)c1cc(OC)ccc1-2 | 11 | -6 | 19 | -1 | -9 | 12 | · | · | ·
COc1cc(/C=N/NC(=O)c2nnn(-c3nonc3N)c2C(C)C)ccc1OCc1ccccc1 | 6 | -15 | 17 | 2 | -3 | -7 | · | · | ·
C[C@H](CO)N1C[C@H](C)[C@@H](CN(C)C(=O)Nc2ccc(C(F)(F)F)cc2)Oc2ccc(NC(=O)C3CC3)cc2C1=O | 1 | 0 | -1 | 1 | 1 | 56* | -3 | -21 | ·
SMILES | LMPTP inh | DNMT1 inh | NadD block | STEP inh | SUMO1-SIM PPI | Scp-1 inhibitor | Scp1 confirm | MG interference | Scp-1 Tm shift
O=C(O)CCc1ccc(-c2ccccc2)n1Cc1ccco1 | 1 | 27 | 0 | -1 | 3 | -4 | · | · | ·
CCc1nnc(NC(=O)C2(C)COC(c3ccccc3)OC2)s1 (stereo not given) | -1 | 0 | -1 | 0 | 0 | 55* | -5 | -4 | ·
O=C(O)c1cc2c(s1)-c1ccccc1CC2 | -1 | 1 | -4 | -5 | -8 | -7 | · | · | ·
CCN(CC)S(=O)(=O)c1ccc(C(=O)OCC(=O)NCc2ccco2)cc1 | 0 | 17 | 5 | 2 | 0 | 55* | 47* | -6 | -8
CSc1ccc(S(=O)(=O)Nc2ccc3c(c2)OCCO3)cc1 | 0 | 2 | 0 | 1 | 4 | -16 | · | · | ·
O=C(O)c1ccc(CSc2n[nH]c(-c3ccco3)n2)cc1 | -1 | 9 | 4 | 13 | 23 | 52* | 32* | -15 | -2
CC1CCC(NC(=O)Cn2c(=O)oc3cc(S(=O)(=O)N4CCCC4)ccc32)CC1 (stereo not given) | 5 | 2 | 0 | 3 | 2 | 63* | 44* | -20 | -26
O=C(Oc1ccccc1C(=O)N1CCOCC1)c1ccc(F)cc1 | 2 | 0 | -5 | 2 | 4 | 97* | 0 | -5 | ·
COc1ccc(Nc2nc(N3CCCC3)c3ccccc3n2)cc1 | 51* | 17 | 2 | 3 | 4 | 4 | · | · | ·
CCCc1c(C(=O)N/N=C/c2ccco2)nnn1-c1nonc1N | 0 | 2 | 1 | 1 | 4 | 4 | · | · | ·
CC(C)c1ccc(NC(=O)c2cc([N+](=O)[O-])ccc2N2CCOCC2)cc1 | 1 | 1 | 2 | 1 | -18 | 55* | -11 | -13 | ·
Cc1nnc(NC(=O)COc2ccc3c(C)cc(=O)oc3c2)s1 | 1 | 9 | -1 | 3 | 32 | 71* | 65* | -8 | 2
O=c1[nH]c(C2CCN(S(=O)(=O)c3ccc(C(F)(F)F)cc3)CC2)nc2c1nnn2Cc1ccccc1 | 2 | 0 | 16 | 2 | 5 | -3 | · | · | ·
